Results from article PMC9291822 (British Journal of Clinical Pharmacology, 2021).
Like-named read-outs stand apart in the source and are kept apart here.

Columns and labels:
[1] = type: in vivo, human; details: for AUCinf of metabolite, GM / AUCinf of metabolite, mean (SD) / AUClast of metabolite, GM / AUClast of metabolite, mean (SD) / Cmax of metabolite, GM / Cmax of metabolite, mean (SD) / Metabolite ratio of AUCinf, GM / Metabolite ratio of AUCinf, mean (SD) / Metabolite ratio of AUClast, GM / Metabolite ratio of AUClast, mean (SD) / Tmax of metabolite, median (range) / t½ of metabolite, GM / t½ of metabolite, mean (SD): after capmatinib single oral dose 200 mg
Outline: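 Adults aged 18–75 with hepatic impairment (Child–Pugh A/B/C, also reclassified by NCI Organ Dysfunction Working Group criteria) or normal function, matched on age, weight and sex. Overnight fast (≥10 h), single oral 200 mg (2 × 100 mg tablets), fasting ≥4 h post-dose. Plasma sampled predose to 72 h; parent and metabolite measured by validated LC-MS/MS (LLOQ ~1.00 ng/mL). Noncompartmental analysis; GM ratios vs normal with 90% CIs.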

[2] = multiple dosing of capmatinib; cited from earlier work
[3] = mild (n = 6), listed as M16 (CMN288)
[4] = moderate (n = 8), listed as M16 (CMN288)
[5] = normal (n = 9), listed as M16 (CMN288)
[6] = severe (n = 6), listed as M16 (CMN288)

AUCinf of metabolite, GM ([1]; mild (n = 6)): 2190 ng·h/mL
AUCinf of metabolite, mean (SD) ([1]; mild (n = 6)): 2300 (691) ng × h/mL
AUClast of metabolite, GM ([1]; mild (n = 6)): 2150 ng·h/mL
AUClast of metabolite, mean (SD) ([1]; mild (n = 6)): 2250 (677) ng × h/mL
Cmax of metabolite, GM ([1]; mild (n = 6)): 423 ng/mL
Cmax of metabolite, mean (SD) ([1]; mild (n = 6)): 492 (272) ng/mL
Metabolite ratio of AUCinf, GM ([1]; mild (n = 6)): 0.440 (23.8) fold
Metabolite ratio of AUCinf, mean (SD) ([1]; mild (n = 6)): 0.450 (0.0988) fold
Metabolite ratio of AUClast, GM ([1]; mild (n = 6)): 0.437 (24.1) fold
Metabolite ratio of AUClast, mean (SD) ([1]; mild (n = 6)): 0.447 (0.100) fold
Tmax of metabolite, median (range) ([1]; mild (n = 6)): 1.00 (1.00–2.00) h
t½ of metabolite, GM ([1]; mild (n = 6)): 6.84 h
t½ of metabolite, mean (SD) ([1]; mild (n = 6)): 7.86 (5.49) h
Metabolite ratio of AUCinf, GM [1, 3]: 0.440 fold
Metabolite ratio of AUClast, GM [1, 3]: 0.437 fold
AUCinf of metabolite, GM ([1]; moderate (n = 8)): 3400 ng·h/mL
AUCinf of metabolite, mean (SD) ([1]; moderate (n = 8)): 3850 (2490) ng × h/mL
AUClast of metabolite, GM ([1]; moderate (n = 8)): 3370 ng·h/mL
AUClast of metabolite, mean (SD) ([1]; moderate (n = 8)): 3830 (2490) ng × h/mL
Cmax of metabolite, GM ([1]; moderate (n = 8)): 587 ng/mL
Cmax of metabolite, mean (SD) ([1]; moderate (n = 8)): 738 (645) ng/mL
Metabolite ratio of AUCinf, GM ([1]; moderate (n = 8)): 0.573 (67.7) fold
Metabolite ratio of AUCinf, mean (SD) ([1]; moderate (n = 8)): 0.680 (0.443) fold
Metabolite ratio of AUClast, GM ([1]; moderate (n = 8)): 0.573 (68.0) fold
Metabolite ratio of AUClast, mean (SD) ([1]; moderate (n = 8)): 0.680 (0.445) fold
Tmax of metabolite, median (range) ([1]; moderate (n = 8)): 1.00 (1.00–3.00) h
t½ of metabolite, GM ([1]; moderate (n = 8)): 6.42 h
t½ of metabolite, mean (SD) ([1]; moderate (n = 8)): 7.32 (5.16) h
Metabolite ratio of AUCinf, GM [1, 4]: 0.573 fold
Metabolite ratio of AUClast, GM [1, 4]: 0.573 fold
AUCinf of metabolite, GM ([1]; normal (n = 9)): 4560 ng·h/mL
AUCinf of metabolite, mean (SD) ([1]; normal (n = 9)): 4820 (1880) ng × h/mL
AUClast of metabolite, GM ([1]; normal (n = 9)): 4520 ng·h/mL
AUClast of metabolite, mean (SD) ([1]; normal (n = 9)): 4780 (1880) ng × h/mL
Cmax of metabolite, GM ([1]; normal (n = 9)): 1010 ng/mL
Cmax of metabolite, mean (SD) ([1]; normal (n = 9)): 1050 (328) ng/mL
Metabolite ratio of AUCinf, GM ([1]; normal (n = 9)): 0.704 (24.1) fold
Metabolite ratio of AUCinf, mean (SD) ([1]; normal (n = 9)): 0.722 (0.181) fold
Metabolite ratio of AUClast, GM ([1]; normal (n = 9)): 0.702 (24.0) fold
Metabolite ratio of AUClast, mean (SD) ([1]; normal (n = 9)): 0.720 (0.180) fold
Tmax of metabolite, median (range) ([1]; normal (n = 9)): 1.50 (1.00–2.00) h
t½ of metabolite, GM ([1]; normal (n = 9)): 9.96 h
t½ of metabolite, mean (SD) ([1]; normal (n = 9)): 11.4 (6.92) h
Metabolite ratio of AUCinf, GM [1, 5]: 0.704 fold
Metabolite ratio of AUClast, GM [1, 5]: 0.702 fold
AUCinf of metabolite, GM ([1]; severe (n = 6)): 2130 ng·h/mL
AUCinf of metabolite, mean (SD) ([1]; severe (n = 6)): 2350 (1200) ng × h/mL
AUClast of metabolite, GM ([1]; severe (n = 6)): 2110 ng·h/mL
AUClast of metabolite, mean (SD) ([1]; severe (n = 6)): 2330 (1210) ng × h/mL
Cmax of metabolite, GM ([1]; severe (n = 6)): 262 ng/mL
Cmax of metabolite, mean (SD) ([1]; severe (n = 6)): 287 (130) ng/mL
Metabolite ratio of AUCinf, GM ([1]; severe (n = 6)): 0.266 (32.2) fold
Metabolite ratio of AUCinf, mean (SD) ([1]; severe (n = 6)): 0.276 (0.0802) fold
Metabolite ratio of AUClast, GM ([1]; severe (n = 6)): 0.264 (32.2) fold
Metabolite ratio of AUClast, mean (SD) ([1]; severe (n = 6)): 0.274 (0.0795) fold
Tmax of metabolite, median (range) ([1]; severe (n = 6)): 3.00 (1.50–6.00) h
t½ of metabolite, GM ([1]; severe (n = 6)): 5.87 h
t½ of metabolite, mean (SD) ([1]; severe (n = 6)): 5.93 (0.907) h
Metabolite ratio of AUCinf, GM [1, 6]: 0.266 fold
Metabolite ratio of AUClast, GM [1, 6]: 0.264 fold
decrease in metabolite GM AUCinf vs. normal group ([1]; mild group): 52.0%
decrease in metabolite GM AUClast vs. normal group ([1]; mild group): 52.4%
decrease in metabolite GM Cmax vs. normal group ([1]; mild group): 58.1%
decrease in metabolite GM t1/2 vs. normal group ([1]; mild group): 31.3%
decrease in metabolite GM AUCinf vs. normal group ([1]; moderate group): 25.4%
decrease in metabolite GM AUClast vs. normal group ([1]; moderate group): 25.4%
decrease in metabolite GM Cmax vs. normal group ([1]; moderate group): 41.9%
decrease in metabolite GM t1/2 vs. normal group ([1]; moderate group): 35.5%
decrease in metabolite GM AUCinf vs. normal group ([1]; severe group): 53.3%
decrease in metabolite GM AUClast vs. normal group ([1]; severe group): 53.3%
decrease in metabolite GM Cmax vs. normal group ([1]; severe group): 74.1%
decrease in metabolite GM t1/2 vs. normal group ([1]; severe group): 41.1%
decrease in metabolite GM AUCinf and AUClast vs. normal hepatic function ([1]; the 3 hepatic impairment groups): 25–53%
Structure (SMILES): CNC(=O)c1ccc(-c2nn3c(Cc4ccc5ncccc5c4)cnc3[nH]c2=O)cc1F [CMN288]
accumulation of metabolite after multiple dosing [2]: does not accumulate
